Measured values taken from ChEMBL document CHEMBL4145519, “Structural investigations on coumarins leading to chromeno[4,3-c]pyrazol-4-ones and pyrano[4,3-c]pyrazol-4-ones: New scaffolds for the design of the tumor-associated carbonic anhydrase isoforms IX and XII” (Eur J Med Chem, 2018).
Calls of active or inactive are those of the source. No cut-off for these calls is given here.

Legend:
[1] = biological target: Carbonic anhydrase 12 (Homo sapiens, UniProt O43570); experiment: Inhibition of human CA12 after 15 mins by stopped-flow CO2 hydration assay
[2] = biological target: Carbonic anhydrase 1 (Homo sapiens, UniProt P00915); experiment: Inhibition of human CA1 after 15 mins by stopped-flow CO2 hydration assay
[3] = biological target: Carbonic anhydrase 2 (Homo sapiens, UniProt P00918); experiment: Inhibition of human CA2 after 15 mins by stopped-flow CO2 hydration assay
[4] = biological target: Carbonic anhydrase 9 (Homo sapiens, UniProt Q16790); experiment: Inhibition of human CA9 after 15 mins by stopped-flow CO2 hydration assay
[5] = test system: HT-29; experiment: Antiproliferative activity against human HT-29 cells at 30 to 300 uM after 48 hrs under normoxic conditions by MTT assay; type: functional, cell-based
Method in brief: (§1)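 HT-29 colon cancer cells in DMEM high glucose with 20% FBS were seeded at 1·10^4/well. After 24 h they were exposed to 0–300 μM compound for 16, 48 or 72 h in air (20% O2, 5% CO2, 37 °C). MTT (1 mg/ml) was added for 30 min, formazan dissolved in DMSO and read at 550 nm. Viability is relative to untreated control (100%). Quadruplicates on ≥3 cell batches, mean ± SEM.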

[6] = test system: HT-29; experiment: Antiproliferative activity against human HT-29 cells at 30 to 300 uM after 48 hrs under hypoxic conditions by MTT assay; type: functional, cell-based
Method in brief: (§2)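 Hypoxic workstation at 0.1% O2, 5% CO2 and residual N2. HT-29 cells (DMEM high glucose, 20% FBS; 1·10^4/well) were treated 24 h post-plating with 0–300 μM compound for 16, 48 or 72 h. Viability was measured by MTT reduction (1 mg/ml, 30 min, 37 °C; DMSO-dissolved formazan, A550) and expressed as % of untreated control. Quadruplicates, ≥3 batches, mean ± SEM.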

[7] = test system: HT-29; experiment: Antiproliferative activity against human HT-29 cells at 30 to 300 uM after 72 hrs under hypoxic conditions by MTT assay; type: functional, cell-based; method in brief: as §2
[8] = test system: HT-29; experiment: Antiproliferative activity against human HT-29 cells at 30 to 300 uM after 16 hrs under normoxic conditions by MTT assay; type: functional, cell-based; method in brief: as §1
[9] = test system: HT-29; experiment: Antiproliferative activity against human HT-29 cells at 30 to 100 uM after 48 hrs under normoxic conditions by MTT assay; type: functional, cell-based; method in brief: as §1
[10] = test system: HT-29; experiment: Antiproliferative activity against human HT-29 cells at 30 to 100 uM after 16 hrs under normoxic conditions by MTT assay; type: functional, cell-based; method in brief: as §1
[11] = Solubility of the compounds at 300 uM; type: physicochemical
[12] = test system: HT-29; experiment: Antiproliferative activity against human HT-29 cells at 100 uM after 48 hrs under normoxic conditions by MTT assay; type: functional; method in brief: as §1
[13] = test system: HT-29; experiment: Antiproliferative activity against human HT-29 cells at 30 to 100 uM after 72 hrs under normoxic conditions by MTT assay; type: functional, cell-based; method in brief: as §1
[14] = test system: HT-29; experiment: Antiproliferative activity against human HT-29 cells at 30 to 100 uM after 72 hrs under hypoxic conditions by MTT assay; type: functional, cell-based; method in brief: as §2
[15] = test system: HT-29; experiment: Antiproliferative activity against human HT-29 cells at 30 uM after 48 hrs under hypoxic conditions by MTT assay; type: functional; method in brief: as §2
[16] = test system: HT-29; experiment: Antiproliferative activity against human HT-29 cells after 16 hrs under normoxic conditions by MTT assay; type: functional, cell-based; method in brief: as §1
[17] = test system: HT-29; experiment: Antiproliferative activity against human HT-29 cells at 100 uM after 72 hrs under hypoxic conditions by MTT assay; type: functional; method in brief: as §2

Sequence of Carbonic anhydrase 12 (O43570 whole entry): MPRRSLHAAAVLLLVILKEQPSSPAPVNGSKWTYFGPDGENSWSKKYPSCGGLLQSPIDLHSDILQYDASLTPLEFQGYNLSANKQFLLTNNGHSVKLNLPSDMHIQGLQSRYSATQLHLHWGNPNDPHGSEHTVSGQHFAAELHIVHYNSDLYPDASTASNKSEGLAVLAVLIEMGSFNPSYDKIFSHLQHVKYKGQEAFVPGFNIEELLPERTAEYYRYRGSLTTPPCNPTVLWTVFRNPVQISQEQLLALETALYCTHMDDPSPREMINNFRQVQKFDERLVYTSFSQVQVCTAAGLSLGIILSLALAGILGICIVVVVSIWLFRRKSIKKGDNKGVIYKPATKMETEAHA
Sequence of Carbonic anhydrase 1 (P00915 whole entry): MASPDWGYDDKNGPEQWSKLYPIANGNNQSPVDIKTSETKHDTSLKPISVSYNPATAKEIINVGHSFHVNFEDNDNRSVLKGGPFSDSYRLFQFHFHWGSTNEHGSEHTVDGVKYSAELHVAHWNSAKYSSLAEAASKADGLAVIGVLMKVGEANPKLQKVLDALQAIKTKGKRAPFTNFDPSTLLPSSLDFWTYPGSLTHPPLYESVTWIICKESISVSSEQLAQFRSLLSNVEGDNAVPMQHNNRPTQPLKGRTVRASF

SMILES	Ki [1] [nM]	Ki [2] [nM]	Ki [3] [nM]	Ki [4] [nM]	further results
O=c1oc2ccccc2c2nn(Cc3ccccc3)c(Cc3ccccc3)c12	672	> 10000	> 10000	290	–
Cc1nn(-c2ccccc2)c2c1c(=O)oc1ccc(N(C)C)cc12	360	> 10000	> 10000	59.4	–
CNc1ccc2oc(=O)c3c(C)nn(-c4ccccc4)c3c2c1	737	> 10000	> 10000	51.3	–
Cc1nn(-c2ccccc2)c2c1c(=O)oc1cc(Cl)ccc12	819	> 10000	> 10000	57.9	–
Cc1nn(Cc2ccccc2)c2c1c(=O)oc1ccccc12	732	> 10000	> 10000	371	–
CCOc1c(C(C)=O)c(=O)oc2ccc(Br)cc12	737	> 10000	> 10000	46.4	–
CC(=O)c1cc2ccc(Cl)cc2oc1=O	4530	> 10000	> 10000	809	–
Cc1nn(-c2ccccc2)c2c1c(=O)oc1ccc(N)cc12	> 10000	> 10000	> 10000	34.5	Activity [5]: Active; Activity [6]: Active; Activity [7]: Active; Activity [8]: Active
CC(=O)c1c(O)c2cc([N+](=O)[O-])ccc2oc1=O	357	> 10000	> 10000	44.2	–
Cc1nn(-c2ccccc2)c2c1c(=O)oc1ccc(Br)cc12	7.1	> 10000	> 10000	8.5	–
Cc1nn(-c2ccc(C(=O)O)cc2)c2c1c(=O)oc1ccccc12	24.7	> 10000	> 10000	1960	–
CC(=O)c1cc2ccccc2oc1=O [3-ACETYLCOUMARIN]	7.8	> 10000	> 10000	152	–
COc1ccc(-n2nc(C)c3c(=O)oc4ccccc4c32)cc1	> 10000	> 10000	> 10000	40.2	–
Cc1ccc(-n2nc(C)c3c(=O)oc4ccccc4c32)cc1	> 10000	> 10000	> 10000	–	Activity [9]: Active; Activity [10]: Active; solubility [11]: Insoluble
Cc1c2c(=O)oc3ccccc3c2nn1-c1ccccc1	593	> 10000	> 10000	38.1	–
Cc1nn(-c2ccc(Cl)cc2)c2c1c(=O)oc1ccccc12	> 10000	> 10000	> 10000	403	–
CC(=O)c1c(O)c2cc(Br)ccc2oc1=O	5.6	> 10000	> 10000	8.2	Activity [12]: 35%; Activity [9]: Active; Activity [10]: Active; Activity [13]: Active; Activity [14]: Active; solubility [11]: Insoluble; Activity [6]: Active
CC(=O)c1cc2cc([N+](=O)[O-])c(Cl)cc2oc1=O	6400	> 10000	> 10000	561	–
CC(=O)c1c(O)c2ccccc2oc1=O	453	> 10000	> 10000	35.9	–
O=c1oc2ccccc2c2c1cnn2-c1ccccc1	> 10000	> 10000	> 10000	30.1	Activity [5]: Active; Activity [15]: <=70%; Activity [6]: Active; Activity [8]: Active

SMILES	Ki [1] [nM]	Ki [2] [nM]	Ki [3] [nM]	Ki [4] [nM]	further results
Cc1c2c(=O)oc3ccc([N+](=O)[O-])cc3c2nn1-c1ccccc1	360	> 10000	> 10000	35.8	–
Cc1c2c(=O)oc3ccc(Br)cc3c2nn1-c1ccccc1	> 10000	> 10000	> 10000	25.2	–
CC(=O)c1cc2cc([N+](=O)[O-])ccc2oc1=O	695	> 10000	> 10000	44.9	–
Cn1nc(Cc2ccccc2)c2c(=O)oc3ccccc3c21	343	> 10000	> 10000	19.7	–
Cc1cc2c(c(C)nn2-c2ccccc2)c(=O)o1	518	> 10000	> 10000	26.6	–
Cc1nn(-c2ccccc2)c2c1c(=O)oc1ccc(NC(=O)Nc3ccccc3)cc12	583	> 10000	> 10000	77.9	–
O=c1oc2ccccc2c2c1c(Cc1ccccc1)nn2Cc1ccccc1	819	> 10000	> 10000	31.5	–
CC(=O)Nc1ccc2oc(=O)c3c(C)nn(-c4ccccc4)c3c2c1	646	> 10000	> 10000	26.8	–
Cn1nc2c(c1Cc1ccccc1)c(=O)oc1ccccc12	33.3	> 10000	> 10000	555	–
Cc1nn(-c2ccccc2)c2c1c(=O)oc1ccc([N+](=O)[O-])cc12	> 10000	> 10000	> 10000	27.1	Activity [5]: Active; Activity [16]: Dose-dependent effect; Activity [6]: Active
Cc1nn(-c2ccccc2)c2c1c(=O)oc1ccc(NC(=O)c3ccccc3)cc12	> 10000	> 10000	> 10000	15.3	Activity [12]: 50%; Activity [5]: Active; Activity [17]: 40%; Activity [7]: Active; Activity [8]: Active
Cc1cc2nn(-c3ccccc3)c(C)c2c(=O)o1	> 10000	> 10000	> 10000	41.4	Activity [5]: Active; Activity [16]: Dose-dependent effect; Activity [6]: Active; Activity [7]: Active
Cc1nn(-c2ccccc2)c2c1c(=O)oc1ccccc12	5.8	> 10000	> 10000	9.6	Activity [5]: Active; Activity [16]: Dose-dependent effect; Activity [6]: Active
Cc1nn(-c2ccccc2)c2c1c(=O)oc1ccc(NCc3ccccc3)cc12	360	> 10000	> 10000	37.8	–
Cc1nn(-c2ccccc2)c2c1c(=O)oc1cc(Cl)c([N+](=O)[O-])cc12	6060	> 10000	> 10000	801	–
COc1c(C(C)=O)c(=O)oc2ccccc12	674	> 10000	> 10000	28.4	–
O=c1oc2ccccc2c2nn(-c3ccccc3)cc12	> 10000	> 10000	> 10000	37.6	–
COc1c(C(C)=O)c(=O)oc2ccc(Br)cc12	706	> 10000	> 10000	90.7	–
Cc1nn(-c2ccccc2C(=O)O)c2c1c(=O)oc1ccccc12	27.3	> 10000	> 10000	76.8	–
